# Bioassay records as filed in PubChem BioAssay.
# KCNK3 block: human KCNK3 channel inhibitors, primary screen, CHO cells, FluxOR thallium flux, B-score; Potassium channel subfamily K member 3 (Homo sapiens), O14649; FluxOR fluorescence; hits give low values; B-score at 10 µM; hit rate 0.84% among 340,000; AID 602410, 2012;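 active means B-score under library mean minus 4 SD, starting fluorescence ratio at most library mean plus 5 SD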;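 further: more negative B-score means stronger inhibition of thallium flux through KCNK3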
# Kir21 block: inhibitors of mouse Kir2.1 inward-rectifier potassium channel | hit rate 0.85% among 310,000 | Inward rectifier potassium channel 2 (Mus musculus), P35561 | HEK293-Kir2.1, FluxOR thallium flux fluorescence; hits give low values | B-score at 10 µM | AID 1672, 2009;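 active means fluorescence ratio B-score at or below minus 3 SD of library scores, with starting-brightness B-score within 2 SD, cut at about -4.2 in these data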;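 further: channel flux triggered by added potassium and thallium sulfate stimulus; B-score of peak minus minimum fluorescence over baseline after thallium stimulus; more negative B-score means stronger Kir2.1 block with less thallium influx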
# KCNK9 block: KCNK9 potassium channel inhibitors, primary screen, HEK293 cells, thallium flux; Potassium channel subfamily K member 9 (Homo sapiens), Q9NPC2; FluxOR thallium flux fluorescence; hits give low values; B-score at 10 µM; hit rate 1.2% among 310,000; AID 488922, 2010;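 active means ratio B-score over 3 SD below the library mean, with starting fluorescence within 5 SD of its mean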;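 further: negative B-score means less thallium flux so channel inhibition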
# Target sequence (Q9NPC2 whole entry, looked up): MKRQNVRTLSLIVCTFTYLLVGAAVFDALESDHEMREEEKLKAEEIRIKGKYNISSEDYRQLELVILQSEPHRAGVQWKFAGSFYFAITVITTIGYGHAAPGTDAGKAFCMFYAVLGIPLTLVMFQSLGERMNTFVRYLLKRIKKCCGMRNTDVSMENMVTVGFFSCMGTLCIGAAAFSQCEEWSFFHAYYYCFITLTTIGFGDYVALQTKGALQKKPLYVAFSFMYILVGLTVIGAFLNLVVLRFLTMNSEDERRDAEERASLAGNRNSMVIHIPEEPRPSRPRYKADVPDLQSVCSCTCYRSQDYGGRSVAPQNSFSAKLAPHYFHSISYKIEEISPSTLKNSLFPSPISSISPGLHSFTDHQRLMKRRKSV
# KCNQ1 act: potentiators or activators of KCNQ1 channel, primary screen, cell-based, thallium flux, high-throughput | Potassium voltage-gated channel subfamily KQT member 1 (Homo sapiens), P51787 | CHO-K1 KCNQ1, thallium flux FluxOR fluorescence; hits give high values | B-score at 10 µM | hit rate 0.35% among 310,000 | AID 2648, 2010;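 active means fluorescence ratio B-score, a plate-corrected score, at least three library SD, with initial intensity B-score within 5 SD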
#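 Assay system: CHO-K1 cells stably expressing KCNQ1; Medium: assay buffer with matched DMSO; Also added: K+/Tl+ depolarizing stimulus; Dosing: single dose; Timing: dye 90 min, compound 20 min, room temperature; Measured by: kinetic FluxOR thallium fluorescence, 10-s 1-Hz baseline, 110-s post-stimulus read; Read-out: peak-minus-minimum fluorescence over initial fluorescence, negative-control normalized, B-scored.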
# hERG protect: hERG rescue from dofetilide block, primary screen, cell-based, CHO-hERG, FluxOR thallium flux, dofetilide IC70; hit rate 0.51% among 310,000; dofetilide IC70 present; Voltage-gated inwardly rectifying potassium channel KCNH2 (Homo sapiens), Q12809; activation (rescue from dofetilide block), less the hit threshold, % at 10 µM; AID 1511, 2009;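 active means activation above the mean of controls blocked by dofetilide plus 5 SD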;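 further: thallium influx through hERG after potassium depolarization seen as dye fluorescence rise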
# KCNQ1 inh: inhibitors of human KCNQ1 channel, primary screen, cell-based, thallium flux, high-throughput | CHO-K1 KCNQ1, FluxOR thallium flux fluorescence; hits give high values | B-score at 10 µM | hit rate 1.3% among 310,000 | AID 2642, 2010;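 active means compounds whose thallium flux B-score, printed positive for inhibition, exceeds three library SD while starting fluorescence stays within three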;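 further: channel opened by potassium depolarization with thallium stimulus after 20 min compound exposure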
# KCNK9 inh conf: KCNK9 potassium channel inhibitors, confirmation, HEK293 cells, thallium flux, duplicate | shares compounds with KCNK9 block | FluxOR thallium flux fluorescence | inhibition, % at 10 µM | hit rate 43% among 4,900 | AID 492992, 2010;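 active means thallium signal inhibited by more than 5 SD of the compound-free buffer control wells, on both duplicate plates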;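 further: 0% = assay buffer control wells without compound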
# Kir21 sel: mouse Kir2.1 channel inhibition, confirmation, selectivity assay for KCNK9 modulator project, cell-based, HEK293, thallium flux; shares compounds with KCNK9 block; Kir2.1 cells, FluxOR thallium flux fluorescence; inhibition, % at 10 µM; hit rate 4% among 4,900; AID 492993, 2010;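 active means thallium signal drop more than 5 SD beyond the mean of the no-compound control wells, seen in both duplicate plates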;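 further: signal is fluorescence rise after thallium addition divided by baseline fluorescence; plate controls were assay buffer only for no effect and full block by chlorpromazine control for full effect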
# HEK293 Tl ctr: thallium flux in non-induced HEK293 cells, confirmation, counter-screen for KCNK9 inhibitor project, cell-based, second counter screen, non-induced KCNK9-HEK293; FluxOR thallium flux; shares compounds with KCNK9 block; hit rate 40% among 4,900; inhibition, % at 10 µM;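 active means thallium signal drop beyond 5 SD of the untreated control mean, on both duplicate plates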;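 further: plate controls were buffer only IC0 wells for no effect and SID17386958 at its maximal inhibitory level for full effect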
# Starred values were filed as active, the others as inactive; i = inactive; . = no result shown. Rows were chosen to be rich in hits. Some 3.8% of all compounds tested hit in one or more screens of this group.
SMILES,KCNK3 block,Kir21 block,KCNK9 block,KCNQ1 act,hERG protect,KCNQ1 inh,KCNK9 inh conf,Kir21 sel,HEK293 Tl ctr
COc1ccccc1C(=O)COC(=O)c1cccc(S(=O)(=O)N2CCCC2)c1,i,1.32,i,i,-17.2,i,.,.,.
Cc1ccc(NCc2nnc(SCc3ccc(C#N)cc3)n2Cc2ccco2)c(C)c1,i,0.34,-18.9*,i,-15.4,i,66.5%*,i,36.5%*
O=C(CCN1C(=O)[C@@H]2Cc3ccccc3CN2C1=O)N[C@H](C(=O)O)c1ccccc1,i,0.54,i,i,-11.8,i,.,.,.
Cc1c(N=N/C(C(=O)Nc2ccccc2)=C(/O)c2ccccc2)c(=O)n(-c2ccccc2)n1C,i,-0.95,-9.1*,i,-17.6,9*,i,i,45.5%*
CN(C)CC/C=C1/c2ccc(F)cc2Sc2ccc(Cl)cc21,i,-6.86*,i,i,-17.8,i,i,49.5%*,i
OC(CSc1ccccc1Cl)CN1CCN(c2ccc(F)cc2)CC1 (stereo not given),i,-1.51,i,i,-16.7,i,.,.,.
Cc1cc(OCc2ccc(F)cc2)nc(-c2ccccc2O)n1,i,-0.28,-10.2*,i,-3.6,i,66.5%*,i,37.0%*
CCn1cc(C2=NC(CC(C)C)CO2)c2ccccc21 (stereo not given),i,0.03,i,i,-11.6,i,i,i,i
CC(C)(C)c1ccc(/C=C2\Oc3cc(O)ccc3C2=O)cc1,i,0.18,i,i,-2.9,i,.,.,.
CCc1cc(C(=O)N2CCCC(N3CCN(c4cccc(C(F)(F)F)c4)CC3)C2)n(C)n1 (stereo not given),i,1.46,i,i,-9.3,i,i,i,i
O=C(c1ccncc1)N1CCCC(N2CCN(c3cccc(C(F)(F)F)c3)CC2)C1 (stereo not given),i,0.13,i,i,-12.9,i,.,.,.
COc1ccc(N(CC(=O)N2CCN(c3ccccc3)CC2)S(=O)(=O)c2ccc(C)cc2)cc1,i,-0.3,i,i,-9.4,i,.,.,.
CC(C)(C)n1nnnc1C(c1ccncc1)N(Cc1ccccc1)Cc1ccco1 (stereo not given),i,-1.52,i,i,-12.6,i,.,.,.
CCOc1cccc(C(=O)Nc2ccccc2OC(F)F)c1,i,-2.18,i,i,-4.8,i,.,.,.
CCCN(C(=O)c1cc(S(=O)(=O)N2CCCCCC2)ccc1OC)C1CCS(=O)(=O)C1 (stereo not given),i,0.49,i,i,-17.3,i,.,.,.
O=S(=O)(c1ccccc1)c1cnc(-c2cccnc2)nc1-c1ccccc1,i,0.25,i,i,-3.2,i,.,.,.
S=C(Nc1ccccc1)Nc1ccc(OCc2ccccc2)cc1,i,1.04,i,i,-11.7,i,.,.,.
O=C(NCc1ccccn1)c1ccccc1OCc1ccc(F)cc1,i,-1.07,i,i,-16.7,i,.,.,.
O=C(C=Cc1ccccc1O)c1ccccc1O,i,.,.,.,.,.,.,.,.
CCCCCC(=O)O[C@]1(C(C)=O)CC[C@H]2[C@@H]3CCC4=CC(=O)CC[C@]4(C)[C@H]3CC[C@@]21C,-10*,0.01,-13.2*,i,-5.4,12*,66.0%*,i,45.0%*
c1ccc(C2CCC3(CC2)Oc2ccccc2C2CC(c4cccnc4)=NN23)cc1 (stereo not given),.,-0.63,-9.29*,i,-9.3,i,49.5%*,i,41.0%*
Cc1cccc2sc(N(CCCN(C)C)C(=O)c3sc4ccccc4c3Cl)nc12,i,.,.,.,.,.,.,.,.
O=C(c1ccccc1)c1ncc[nH]1,i,0.75,i,i,-3.7,i,.,.,.
CC[n+]1c(/C=C/c2ccc(N(C)C)cc2)ccc2ccccc21,i,-13.8*,-11.8*,i,-24.9,i,60.0%*,85.0%*,59.5%*
Cc1ccc(C(=O)OCCN2CCN(c3ncc(C(F)(F)F)cc3Cl)CC2)cc1,i,0.62,i,i,-12.7,i,i,i,i
SMILES,KCNK3 block,Kir21 block,KCNK9 block,KCNQ1 act,hERG protect,KCNQ1 inh,KCNK9 inh conf,Kir21 sel,HEK293 Tl ctr
CSc1nnc(C)c(/C=C/Nc2ccc(F)cc2)n1,i,-0.07,i,i,-3.1,i,.,.,.
Cc1cc(SCC(=O)Nc2c(C)n(C)n(-c3ccccc3)c2=O)nc2ccccc12,i,-1.09,i,i,-3.8,i,.,.,.
O=C1ON=C(c2ccc(Cl)cc2)/C1=C/c1ccc(O)cc1,.,-6.14*,i,i,-8.8,8*,i,i,i
O=C(COC(=O)c1oc2ccccc2c1CSc1ccc(Cl)cc1)NC1CCCC1,i,0.64,-8.1*,i,-6.2,10*,32.0%*,36.5%*,50.5%*
CCCc1nc(SCc2ccccn2)c2c(=O)n(C)c(=O)n(C)c2n1,i,0.1,i,i,-18.2,i,.,.,.
CC(C(=O)Nc1ccc(Cl)cc1)N(C)Cc1cccs1 (stereo not given),i,-0.86,-11.2*,i,-3.9,i,55.5%*,i,25.0%*
Cc1onc(-c2ccccc2Cl)c1C(O)c1ccc(F)cc1 (stereo not given),i,-3.35,i,i,-9.7,i,.,.,.
COc1cc(OC)cc(C(=O)N[C@H](C(=O)N2CCc3ccccc32)C(C)C)c1,i,1.8,-11*,i,-7.6,i,71.0%*,i,31.0%*
O=C(CSc1nnc(SCc2ccccc2)s1)N/N=C/C=C\c1ccco1,i,0.32,i,i,-4.8,i,.,.,.
O=C1[C@@H]2[C@@H]3C[C@@H]([C@H]4ON=C(c5ccc(Cl)cc5)[C@@H]34)[C@@H]2C(=O)N1C1CCCCC1,i,-0.16,i,i,-6.3,i,i,i,i
